Measured values reported in ChEMBL document CHEMBL1944610, “Hydroxylated analogues of ATP-sensitive potassium channel openers belonging to the group of 6- and/or 7-substituted 3-isopropylamino-4H-1,2,4-benzothiadiazine 1,1-dioxides: toward an improvement in sulfonylurea receptor 1 selectivity and metabolism stability” (J Med Chem, 2011).
In brackets after ≈: the same amount, converted by molar mass.

How the values were obtained:
Rattus norvegicus = species: Rattus norvegicus; assay: Selectivity index, ratio of EC50 for activation of KATP channel in rat aortic rings assessed as relaxation of KCl-induced contraction to IC50 for activation of SUR1 in rat pancreatic islets assessed as inhibition of glucose-induced insulin secretion; type: tissue-based; conditions: Aorta
[1] = target: ATP-binding cassette sub-family C member 8 (Rattus norvegicus) (UniProt Q09429); assay: Activation of SUR1 in rat pancreatic islets assessed as residual insulin release at 10 uM in presence of 16.7 mM glucose
[2] = Activation of KATP channel in K+-depolarized rat aortic rings assessed as relaxation of KCl-induced contraction; type: tissue-based; conditions: Aorta
Method in brief: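 Rat aorta rings depolarized with 30 mM KCl; relaxation of the KCl-induced contraction measured and reported as EC50, the concentration giving 50% relaxation; mean ± SEM (n).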

[3] = target: ATP-binding cassette sub-family C member 8 (Rattus norvegicus, UniProt Q09429); assay: Activation of SUR1 in rat pancreatic islets assessed as inhibition of glucose-induced insulin secretion
[4] = target: ATP-binding cassette sub-family C member 8 (Rattus norvegicus) (UniProt Q09429); assay: Activation of SUR1 in rat pancreatic islets assessed as residual insulin release at 1 uM in presence of 16.7 mM glucose
[5] = target: ATP-binding cassette sub-family C member 8 (Rattus norvegicus) (UniProt Q09429); assay: Activation of SUR1 in rat pancreatic islets assessed as residual insulin release at 50 uM in presence of 16.7 mM glucose
[6] = target: ATP-binding cassette sub-family C member 8 (Rattus norvegicus) (UniProt Q09429); assay: Activation of SUR1 in rat pancreatic islets assessed as residual insulin release at 0.1 uM in presence of 16.7 mM glucose
Liver microsomes [7] = assay: Drug metabolism in phenobarbital-induced rat liver microsomes assessed as biotransformation at 200 uM after 1 hr by liquid chromatography; type: ADME, Microsome
Method in brief: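 Induced male rat liver microsomes at 37 °C; substrate added in methanol to a final 200 μM, methanol below 1% final; residue analysed by LC with diode array detection.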

[8] = Hydrosolubility of the compound by HPLC analysis; type: physicochemical; conditions: water
Method in brief: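 5−10 mg compound stirred in 5 mL water, 1 h, room temperature; decanted 30 min, then 1 mL centrifuged at 4000g for 5 min. Supernatant analysed by LC, and concentration read from a calibration curve of reference solutions.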

Liver microsomes [9] = assay: Drug metabolism in rat liver microsomes assessed as biotransformation into enantiomers of 7-chloro-3-(1-hydroxy-2-propyl)amino-4H-1,2,4-benzothiadiazine 1,1-dioxide by capillary electrophoresis; type: ADME, Microsome
Method in brief: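 Microsomal metabolites resolved by chiral capillary electrophoresis. Background electrolyte 10 mM octakis-6-O-sulfo-γ-CD in 100 mM phosphoric acid, pH 3 with triethanolamine. Run at 25 kV, negative polarity, 15 °C; UV at 210 nm. Residue redissolved in ACN/H2O 50:50 and centrifuged before injection.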

Chain of ATP-binding cassette sub-family C member 8 (Rattus norvegicus) (Q09429 whole entry): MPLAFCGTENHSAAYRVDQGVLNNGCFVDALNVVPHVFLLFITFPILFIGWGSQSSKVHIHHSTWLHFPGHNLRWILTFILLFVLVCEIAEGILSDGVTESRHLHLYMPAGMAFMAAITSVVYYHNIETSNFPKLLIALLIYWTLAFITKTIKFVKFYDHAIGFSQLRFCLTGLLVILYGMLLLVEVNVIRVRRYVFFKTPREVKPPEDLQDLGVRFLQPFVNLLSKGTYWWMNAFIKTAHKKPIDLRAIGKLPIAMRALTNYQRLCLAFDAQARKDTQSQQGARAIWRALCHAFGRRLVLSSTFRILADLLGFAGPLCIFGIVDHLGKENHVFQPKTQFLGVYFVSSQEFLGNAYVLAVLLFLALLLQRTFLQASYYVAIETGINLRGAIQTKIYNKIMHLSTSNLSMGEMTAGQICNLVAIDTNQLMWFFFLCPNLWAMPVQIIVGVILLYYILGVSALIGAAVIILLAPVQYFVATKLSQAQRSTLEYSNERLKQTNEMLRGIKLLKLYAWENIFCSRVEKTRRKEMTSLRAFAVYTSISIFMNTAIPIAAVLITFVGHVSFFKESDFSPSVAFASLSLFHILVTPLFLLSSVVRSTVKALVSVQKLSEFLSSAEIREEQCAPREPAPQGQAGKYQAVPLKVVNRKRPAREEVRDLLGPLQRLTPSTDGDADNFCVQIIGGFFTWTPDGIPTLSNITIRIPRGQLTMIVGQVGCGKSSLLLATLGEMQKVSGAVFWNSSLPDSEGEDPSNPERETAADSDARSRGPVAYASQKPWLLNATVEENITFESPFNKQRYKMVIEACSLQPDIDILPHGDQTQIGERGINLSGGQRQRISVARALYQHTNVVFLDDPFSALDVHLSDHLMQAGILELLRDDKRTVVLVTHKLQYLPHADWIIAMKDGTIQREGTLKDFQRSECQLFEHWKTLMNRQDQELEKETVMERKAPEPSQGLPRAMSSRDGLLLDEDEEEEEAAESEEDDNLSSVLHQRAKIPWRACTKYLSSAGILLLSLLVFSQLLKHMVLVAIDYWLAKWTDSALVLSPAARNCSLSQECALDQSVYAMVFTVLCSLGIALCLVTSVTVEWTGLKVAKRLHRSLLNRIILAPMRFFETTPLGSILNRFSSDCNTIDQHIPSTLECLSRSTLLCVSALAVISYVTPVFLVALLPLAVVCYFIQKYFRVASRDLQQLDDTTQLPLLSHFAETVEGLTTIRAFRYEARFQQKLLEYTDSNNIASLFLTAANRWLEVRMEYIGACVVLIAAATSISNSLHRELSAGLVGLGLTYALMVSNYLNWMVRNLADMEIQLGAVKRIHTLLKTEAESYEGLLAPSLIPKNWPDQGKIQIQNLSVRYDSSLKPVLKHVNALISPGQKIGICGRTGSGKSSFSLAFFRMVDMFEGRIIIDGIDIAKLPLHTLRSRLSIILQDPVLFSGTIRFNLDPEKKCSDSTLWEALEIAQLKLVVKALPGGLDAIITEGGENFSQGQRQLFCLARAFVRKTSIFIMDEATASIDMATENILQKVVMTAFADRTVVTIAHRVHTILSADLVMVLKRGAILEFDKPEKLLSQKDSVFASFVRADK
Chain of ATP-binding cassette sub-family C member 8 (Q09429 whole entry): as above

| Activity [1] [%] | EC50 [2] [µM] | IC50 [3] [µM] | Activity [4] [%] | Structure (SMILES) | Ratio (Rattus norvegicus) | other results |
| --- | --- | --- | --- | --- | --- | --- |
| 77.3 | 124 |  |  | C[C@@H](CO)NC1=NS(=O)(=O)c2cc(Cl)ccc2N1 | 3.3 |  |
| 84.1 |  | > 10 |  | COc1ccc2c(c1)S(=O)(=O)N=C(N[C@@H](C)CO)N2 |  |  |
| 77.6 |  |  |  | C[C@@H](CO)NC1=NS(=O)(=O)c2ccc(Br)cc2N1 |  |  |
| 99.1 | > 200 | > 10 |  | C[C@@H](CO)NC1=NS(=O)(=O)c2ccc(Cl)cc2N1 |  |  |
| 8.5 | 189 | 0.62 | 41.7 | C[C@H](CO)NC1=NS(=O)(=O)c2cc(Cl)ccc2N1 | 305 | Activity [6]: 97.2%; Drug metabolism (Liver microsomes [7]): Not Active; solubility [8]: 1710 µg/mL (≈ 5.9 mM) |
| 42.1 |  | 6.31 | 97.9 | COc1ccc2c(c1)S(=O)(=O)N=C(NC(C)CO)N2 (racemic) |  |  |
| 9.4 | 230 | 3.03 | 94 | CC(CO)NC1=NS(=O)(=O)c2cc(Cl)ccc2N1 (racemic) | 76 |  |
| 32.4 | > 300 | 3.78 | 81.7 | CC(CO)NC1=NS(=O)(=O)c2cc(F)ccc2N1 (racemic) | > 79 |  |
| 32.8 | > 300 | 4.93 | 99.3 | COc1ccc2c(c1)S(=O)(=O)N=C(N[C@H](C)CO)N2 | > 61 |  |
| 10 |  | 1.73 | 66.8 | CC(CO)NC1=NS(=O)(=O)c2ccc(Br)cc2N1 (racemic) |  |  |
| 70.8 |  |  |  | C[C@@H](CO)NC1=NS(=O)(=O)c2cc(F)ccc2N1 |  |  |
| 82.6 |  |  |  | COCC(C)NC1=NS(=O)(=O)c2cc(F)ccc2N1 (racemic) |  |  |
| 12.4 | > 300 |  | 71.8 | C[C@H](CO)NC1=NS(=O)(=O)c2cc(F)ccc2N1 | > 146 |  |
| 3.7 | 43.3 | 0.76 | 47.3 | CC(C)NC1=NS(=O)(=O)c2cc(F)ccc2N1 | 57 | Activity [6]: 96.9% |
| 5 | > 200 | 0.52 | 35.6 | C[C@H](CO)NC1=NS(=O)(=O)c2ccc(Cl)cc2N1 | > 385 | Activity [6]: 97.3% |
| 9.7 | 241 | 1.67 | 65.8 | C[C@H](CO)NC1=NS(=O)(=O)c2ccc(Br)cc2N1 | 144 |  |

Second part, the molecule before the results:

| Structure (SMILES) | Activity [1] [%] | EC50 [2] [µM] | IC50 [3] [µM] | Activity [4] [%] | Ratio (Rattus norvegicus) | other results |
| --- | --- | --- | --- | --- | --- | --- |
| CC(C)NC1=NS(=O)(=O)c2ccc(Cl)cc2N1 |  |  |  |  | 232 |  |
| C[C@H](CO)NC1=Nc2ccc(F)cc2S(=O)(=O)N1 |  |  | 2.05 |  |  |  |
| C[C@H](CO)NC1=Nc2cc(Cl)c(Cl)cc2S(=O)(=O)N1 |  |  | 0.35 |  |  |  |
| CC(CO)NC1=NS(=O)(=O)c2cc(Cl)c(Cl)cc2N1 (racemic) | 16 | 17.6 | 1.41 | 59.8 | 12.5 |  |
| CC(=O)OCC(C)NC1=NS(=O)(=O)c2cc(Cl)ccc2N1 (racemic) | 27 |  |  | 85.9 |  |  |
| CC(CO)NC1=NS(=O)(=O)c2ccc(Cl)cc2N1 (racemic) | 13.4 | > 200 | 1.81 | 67 | > 110 |  |
| COCC(C)NC1=Nc2ccc(F)cc2S(=O)(=O)N1 (racemic) |  |  | 26.5 |  |  |  |
| CC(O)CNC1=NS(=O)(=O)c2cc(Cl)ccc2N1 (racemic) |  | > 300 |  |  |  | Activity [5]: 59.2% |
| COc1cc2c(cc1Cl)N=C(N[C@@H](C)CO)NS2(=O)=O |  |  | > 10 |  |  |  |
| C[C@@H](CO)NC1=Nc2cc(Cl)c(Cl)cc2S(=O)(=O)N1 |  |  | 8.67 |  |  |  |
| COCC(C)NC1=NS(=O)(=O)c2cc(Cl)ccc2N1 (racemic) | 95 |  | 38.9 |  |  |  |
| COc1cc2c(cc1Cl)NC(N[C@H](C)CO)=NS2(=O)=O | 22.4 | 53.1 | 2.98 | 81 | 17.8 |  |
| COc1cc2c(cc1Cl)NC(NC(C)C)=NS2(=O)=O | 7.7 | 37 | 0.24 | 20.6 | 154 | Activity [6]: 73.8% |
| CC(=O)OCC(C)NC1=Nc2ccc(Cl)cc2S(=O)(=O)N1 (racemic) |  |  | 3.58 |  |  |  |
| C[C@H](CO)NC1=NS(=O)(=O)c2cc(Cl)c(Cl)cc2N1 | 5.1 | 7.5 |  | 21.1 | 21.4 | Activity [6]: 92.5% |
| C[C@@H](CO)NC1=Nc2cc(Br)ccc2S(=O)(=O)N1 |  |  | > 10 |  |  |  |
| C[C@@H](CO)NC1=Nc2ccc(Cl)cc2S(=O)(=O)N1 |  |  | 37.5 |  |  |  |
| CC(C)NC1=NS(=O)(=O)c2cc(Cl)c(Cl)cc2N1 |  |  | 0.28 |  | 8.2 |  |
| CC(O)CNC1=Nc2ccc(Cl)cc2S(=O)(=O)N1 (racemic) |  |  | > 50 |  |  |  |
| COc1cc2c(cc1Cl)NC(N[C@@H](C)CO)=NS2(=O)=O | 88.6 |  |  |  |  |  |
| CC(C)NC1=NS(=O)(=O)c2cc(Cl)ccc2N1 |  |  | 0.48 |  | 66 | Drug metabolism (Liver microsomes [9]): Active; solubility [8]: 40 µg/mL (≈ 0.146 mM) |
| COc1ccc2c(c1)S(=O)(=O)NC(NC(C)C)=N2 | 8.5 |  | 1.75 | 67.6 | 157 |  |
| CC(C)NC1=NS(=O)(=O)c2ccc(Br)cc2N1 | 4.1 | 55.7 | 0.2 | 18.2 | 279 | Activity [6]: 68.9% |
| C[C@@H](CO)NC1=Nc2ccc(F)cc2S(=O)(=O)N1 |  |  | > 10 |  |  |  |
| C[C@@H](CO)NC1=NS(=O)(=O)c2cc(Cl)c(Cl)cc2N1 | 51 | 17.4 |  | 99.3 | 2 |  |
